Test results from PMC4548726 (Diabetes, Metabolic Syndrome and Obesity: Targets and …, 2015).

What was measured:
[1] = test system: diabetic NSG RIP-DTR mice engrafted with human islets; assay type: in vivo, mouse; settings: Donor 5 study; low dose 50 µg/kg sc twice daily
[2] = test system: diabetic NSG RIP-DTR mice engrafted with human islets; test: Body weight of human islet-engrafted mice; assay type: in vivo, mouse; settings: 50, 150, 500 µg/kg sc twice daily
How it was run: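 Male NSG RIP-DTR mice, 8–12 weeks old, made diabetic by diphtheria toxin ablation of mouse beta cells and engrafted with a marginal mass of human islets from a single donor. Randomized into four groups: vehicle or test compound at 50, 150 or 500 µg/kg/injection, given sc twice daily until removal of the graft-bearing kidney at ~4 weeks post-transplant. Body weights followed over the study.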

[3] = test system: human islets engrafted in NSG RIP-DTR mice; test: Plasma human insulin; assay type: in vivo, mouse; settings: 2 weeks post-transplant
[4] = test system: diabetic NSG RIP-DTR mice engrafted with human islets; test: Glucose tolerance test; assay type: in vivo, mouse; settings: for GTT vs controls: Donor 3 study
How it was run: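 Human islet-engrafted diabetic NSG RIP-DTR mice on twice-daily sc vehicle or test compound were fasted 5–6 hours. Glucose (2.0 g/kg body weight) was injected ip, and blood glucose was measured afterwards.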

[5] = test system: human beta cells in islet grafts; test: TUNEL assay of human beta-cell apoptosis in recovered islet grafts; assay type: in vivo
How it was run: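 Recovered human islet grafts were taken on days 29, 32 and 21 for the Donor 3, 4 and 5 studies, at the end of twice-daily sc dosing. Sections were co-stained for insulin and TUNEL-labelled following the kit instructions. Cells were visualized by fluorescence microscopy and counted, and results expressed as percent TUNEL-positive beta cells.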

[6] = test system: human beta and alpha cells in islet grafts; test: Total beta- and alpha-cell counts in human islet grafts; assay type: in vivo; settings: Donor 5 study
How it was run: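 After twice-daily sc dosing, the graft-bearing kidney was removed. For the Donor 5 study, grafts were recovered on day 21. Whole-section images were taken from the outer graft edge with a motorized-stage fluorescence microscope and stitched, and total insulin+ and glucagon+ cells were counted.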

[7] = test system: INS-1 rat pancreatic beta-cell line; settings: in vitro; cited from earlier work
[8] = test system: patients with T2D; settings: cited from earlier work
[9] = high dose 500 µg/kg sc twice daily
[10] = low dose 50 µg/kg sc twice daily, n=3 or 4
[11] = medium dose 150 µg/kg sc twice daily

For lixisenatide, the blood glucose [1] was ~ 400 mg/dL, the “body weight change between transplant and nephrectomy” value ([2]; Donor 1 study) was “all mice lost significant weight between the time of transplant and nephrectomy, except the medium-dose group” and the “body weight change between transplant and nephrectomy” value ([2]; Donor 3 and 4 studies) was “no significant change in body weight”. The “stimulation index (ratio of stimulated to fasting human insulin) vs control” value ([3]; high dose 500 µg/kg, Donor 3 and 4 studies) was “significantly increased compared to controls”, the “stimulation index (ratio of stimulated to fasting human insulin) vs control” value ([3]; medium dose 150 µg/kg, Donor 1, 3 and 4 studies) was “significantly increased compared to controls” and the GTT vs controls ([4]; high dose 500 µg/kg (P<0.05)) was “significant differences from controls”. For the same substance, the GTT vs controls ([4]; medium dose 150 µg/kg (P<0.01)) was “significant differences from controls”, the “GTT vs control group” value ([4]; Donor 4 study, low dose 50 µg/kg (P<0.05)) was “significant differences from the control group” and the “average percent beta-cell apoptosis at the end of each study” value ([5]; TUNEL-positive beta cells, control and lixisenatide groups, Donors 3, 4, 5) was under 1%. The “beta-cell apoptosis (TUNEL) vs control” value ([5]; grafts recovered days 29, 32, 21 (Donors 3, 4, 5), all dose groups) was “no significant differences in beta-cell apoptosis”, the “numbers of alpha cells in islet graft relative to control group” value [6, 9] was “approximately threefold higher” and the “numbers of beta cells in islet graft relative to control group” value [6, 9] was “approximately threefold higher”. For the same substance, the “alpha-cell counts in islet graft relative to control group” value [6, 10] was “approximately twofold higher”, the “beta-cell counts in islet graft relative to control group” value [6, 10] was “approximately twofold higher” and the “numbers of alpha cells in islet graft relative to control group” value [6, 11] was “approximately threefold higher”. For the same substance, the “numbers of beta cells in islet graft relative to control group” value [6, 11] was “approximately threefold higher”, the “lipid- and cytokine-induced apoptosis” value [7] was “protect against lipid- and cytokine-induced apoptosis” and the “reduction in postprandial plasma glucose vs placebo” value ([8]; T2D patients insufficiently controlled on metformin) was “significantly greater reduction in postprandial plasma glucose”. The “glycemic control (postprandial and fasting glucose levels)” value ([8]; patients with T2D, once-daily administration) was “improved glycemic control by decreasing both postprandial and fasting glucose levels”.
